HKDC1 inhibitor – inhibitors of human hexokinase HKDC1; Q2TB90; recombinant HKDC1, G6PDH/diaphorase resazurin coupled fluorescence; inhibition, % at 20 µM; 340,000 tested, 0.16% active; AID 493160;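 active = inhibition above about 35% when tested at 20 µM, limit read from the data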;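 also: plate controls were DMSO wells with enzyme for no effect and DMSO wells lacking enzyme for full effect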
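Test system: HK5 enzyme. Quantity: 5 µg/mL HK5 final. Reagent: glucose and ATP substrates. Schedule: 90 min reaction incubation at room temperature, dark. Technique: resazurin-to-resorufin fluorescence via G6PDH and diaphorase coupling, 525/613 nm. Control set: DMSO wells with and without enzyme mix.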
ABHD5 PLIN5 PPI – inhibitors of human ABHD5-perilipin-5 interaction; 360,000 tested, 0.78% active; inhibition, % at 4 µM; Q00G26+Q8WTS1; Split G. princeps luciferase complementation, luminescence, 4 h;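 active = inhibition above the mean inhibition across every tested compound plus 3 SD, cut at about 22% in these data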;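 also: 0% = DMSO only wells and the 100% control is not disclosed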
Target sequence (Q00G26 whole entry, looked up): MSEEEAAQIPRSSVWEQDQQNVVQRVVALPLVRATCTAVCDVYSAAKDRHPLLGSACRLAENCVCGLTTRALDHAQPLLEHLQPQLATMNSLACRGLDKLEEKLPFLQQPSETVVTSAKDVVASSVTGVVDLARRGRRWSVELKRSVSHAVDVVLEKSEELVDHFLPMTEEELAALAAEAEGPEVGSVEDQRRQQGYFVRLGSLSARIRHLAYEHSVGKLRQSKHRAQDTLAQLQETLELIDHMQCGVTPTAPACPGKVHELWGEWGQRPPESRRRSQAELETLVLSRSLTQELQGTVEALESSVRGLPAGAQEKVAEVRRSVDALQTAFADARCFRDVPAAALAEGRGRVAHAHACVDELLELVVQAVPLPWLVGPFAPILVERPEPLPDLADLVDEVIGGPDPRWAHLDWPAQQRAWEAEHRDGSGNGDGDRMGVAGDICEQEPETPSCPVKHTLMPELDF
Target sequence (Q8WTS1 whole entry, looked up): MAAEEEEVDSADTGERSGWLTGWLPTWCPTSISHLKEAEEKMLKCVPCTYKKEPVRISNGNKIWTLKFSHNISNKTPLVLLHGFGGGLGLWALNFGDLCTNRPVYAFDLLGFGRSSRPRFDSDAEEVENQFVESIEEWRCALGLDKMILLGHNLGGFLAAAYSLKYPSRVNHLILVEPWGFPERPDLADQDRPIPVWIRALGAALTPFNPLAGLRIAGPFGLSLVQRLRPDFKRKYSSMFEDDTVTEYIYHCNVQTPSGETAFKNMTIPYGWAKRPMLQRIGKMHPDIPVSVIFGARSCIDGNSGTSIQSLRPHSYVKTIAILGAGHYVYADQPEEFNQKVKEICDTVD
PfG6PD inh – PfG6PD (Plasmodium falciparum) enzyme inhibition | PfGluPho enzyme, NADPH resazurin-diaphorase fluorescence | inhibition, % at 20 µM | 350,000 tested, 0.78% active | AID 504690;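 active = inhibition reaching at least a set limit at 20 µM in the primary screen, cut at about 59% in these data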;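 also: 0% = DMSO wells with substrate and 100% = DMSO wells lacking glucose-6-phosphate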
Granule exo inh – lytic granule exocytosis inhibition; AID 651702; TALL-104 LAMP-1 surface exposure, flow cytometry; cells stimulated with thapsigargin and PMA; inhibition, % at 10 µM; 360,000 tested, 0.66% active;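 active = inhibition above about 55%, limit read from the data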
PfGluPho conf – PfG6PD inhibition, single-dose confirmed; recombinant PfGluPho, NADPH-diaphorase-resazurin fluorescence; inhibition, % at 20 µM; 2,400 tested, 34% active; AID 504753; shares compounds with PfG6PD inh;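 active = inhibition of at least 50% at 20 µM in any single replicate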;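 also: 0% = DMSO with substrate and 100% = DMSO lacking glucose-6-phosphate substrate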
Diaph ctr 10uM – counter-screen for P. falciparum G6PD inhibitors: diaphorase inhibitors, oxidizers; 820 tested, 39% active; diaphorase-coupled resazurin reduction, fluorescence, NADPH 10 uM; shares compounds with PfG6PD inh; inhibition, % at 20 µM;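 active = average inhibition reaching 50% or more with the compound at 20 µM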;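 also: resorufin red fluorescence formed as diaphorase reduces resazurin using NADPH; 0% = DMSO with enzyme and 100% = DMSO without enzyme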
Diaphorase 30uM – counter-screen for P. falciparum G6PD inhibitors: diaphorase inhibitors, oxidizers. AID 504863. Diaphorase/resazurin coupled assay, resorufin fluorescence, 30 uM NADPH. shares compounds with PfG6PD inh. inhibition, % at 20 µM. 820 tested, 29% active;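 active = inhibition averaging 50% or more, tested at 20 µM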;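 also: 0% = DMSO with enzyme and 100% = DMSO wells lacking diaphorase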
* hit, by the source's call; . = no result given. An excerpt weighted towards active compounds, which were near 2.2% of everything screened.

SMILES	HKDC1 inhibitor	ABHD5 PLIN5 PPI	PfG6PD inh	Granule exo inh	PfGluPho conf	others
COc1ccc(N2C3=C(CC4=C2CC(C)(C)CC4=O)C(=O)CC(C)(C)C3)cc1	11	10	11	-1	.
O=C(CSc1nc2ccccc2o1)N/N=C/c1ccccc1	-6	-3	69*	1	68*	Diaph ctr 10uM=61*;Diaphorase 30uM=52*
C=CC[C@H](CC(=O)N(CCO)Cc1ccccc1)C(=O)N[C@@H](C)COC(=O)[C@H](CC=C)CC(=O)OC(C)(C)C	-1	9	8	1	.
CC1CCCCC12NC(=O)N(CC(=O)NCCc1c[nH]c3ccccc13)C2=O (stereo not given)	-1	-12	13	2	.
Cc1ccc(CN2CCN(C(=O)C3CCCO3)CC2)cc1 (stereo not given)	-9	-1	-4	-2	.
Cc1ccc(-n2c(N)c(C(=O)Nc3ccccc3F)sc2=S)cc1C	-3	5	70*	-6	-3
O=S(=O)(Cc1cccc(F)c1)c1c[nH]c2ccccc12	1	8	86*	0	41
N#Cc1cc(Cl)c(N2CCOCC2)cc1C#N	-4	-5	4	0	.
COc1cc(C[C@@H](C)[C@@H](C)Cc2ccc(O)c(OC)c2)ccc1O	3	-12	-7	9	.
COc1ccc(OCC(=O)N2CCC3(CC2)CC(=O)c2ccccc2O3)cc1	-1	-5	-3	-2	.
CCOC(=O)c1ccc(-n2c(N)c(C(=O)NCC3CCCO3)sc2=S)cc1 (stereo not given)	-2	-3	74*	0	53*	Diaph ctr 10uM=11;Diaphorase 30uM=12
CN1C(=O)C(N=Nc2ccc([N+](=O)[O-])cc2)SC1=S (stereo not given)	5	-4	106*	-13	52*	Diaph ctr 10uM=54*;Diaphorase 30uM=34
Clc1cccc(-c2nn3c(Cn4cnc5ccccc54)nnc3s2)c1	4	6	62*	0	25
CC(C)(C)c1nnc(NC(=O)c2ccc(Cl)nc2)s1	-12	1	103*	-2	95*	Diaph ctr 10uM=81*;Diaphorase 30uM=62*
COc1ccc(N2C(=O)CC(c3ccccc3)CC2=O)cc1	-3	-4	2	-3	.
CC(C)C(=O)Nc1cc(S(=O)(=O)N2CCOCC2)ccc1N1CCCCC1	-10	-7	61*	-3	-14
Cc1cc(-n2c(C)cc(C(=O)CSc3ccccn3)c2C)no1	-3	1	67*	2	23
COc1ccc(O)c(CN2CCC(n3nccc3NC(=O)C3CCCC3)CC2)c1	4	11	28	2	.
CCCn1c(SCC(=O)NCCc2ccccc2)nnc1C(C)C	-9	2	-7	-6	.
CCc1nc2ccc(C(=O)N3CCN(C(C)=O)CC3)cn2c1N(C)C(=O)c1cccc(OC)c1	.	-4	.	-4	.
CC(Cc1ccc(O)c(O)c1)C(C)Cc1ccc(O)c(O)c1 (stereo not given)	6	.	84*	.	61*	Diaph ctr 10uM=0;Diaphorase 30uM=3
COc1ccc(C(=O)/C=C2\Sc3ccccc3N2C)cc1	-5	8	95*	0	48*	Diaph ctr 10uM=55*;Diaphorase 30uM=31
CC(C)(C)N1C(=O)c2ccccc2NC(=O)N1Cc1ccccc1	0	0	24	-4	.
O=C(O)CCC1OC(=O)C(O)=C1c1ccccc1 (stereo not given)	-2	2	12	-1	.
CN(C(=O)COC(=O)c1ccc(-c2ccc(O)cc2)cc1)C1CCS(=O)(=O)C1 (stereo not given)	4	-2	-6	-2	.
SMILES	HKDC1 inhibitor	ABHD5 PLIN5 PPI	PfG6PD inh	Granule exo inh	PfGluPho conf	others
C1CCCCCC(NCCN2CCNCC2)CCCCC1	-9	6	0	16	.
COc1cccc(NC(=O)c2ccc3c(c2)N(C)CCS3)c1	-1	2	94*	-3	27
CCc1nnc(NC(=O)c2ccc(Cl)nc2)s1	-2	1	78*	-4	57*	Diaph ctr 10uM=49;Diaphorase 30uM=41
O=C(NCc1cccnc1)Nc1ccc2c(c1)OCO2	-11	-3	11	-11	.
COc1ccc(F)cc1-c1cc(C(=O)NCc2cccc(C(F)(F)F)c2)[nH]n1	.	0	.	0	.
COc1ccc(C(=O)Nc2ccc(Cl)c(S(=O)(=O)Nc3ccccc3OC)c2)cc1	-4	5	11	13	.
CC(=O)N1CCOc2ccc(S(=O)(=O)NC[C@H]3O[C@@H](n4ccc(=O)[nH]c4=O)[C@H](O)[C@@H]3O)cc21	-7	-6	-9	-3	.
O=S1(=O)CCN(OCc2ccc(Cl)cc2)CC1	-9	-5	-1	-4	.
O=c1ccn(-c2cccc(C(F)(F)F)c2)nc1-c1ccn(-c2ccccc2)n1	1	-1	91*	-5	73*	Diaph ctr 10uM=66*;Diaphorase 30uM=55*
Cc1cc(C=C2C(=O)c3ccccc3C2=O)c(C)n1-c1cccc(C(=O)O)c1	-2	3	61*	-1	47
COc1ccc(N2C(=S)N(C(=O)c3ccccc3)C(=Nc3ccccc3)C2=Nc2ccccc2)cc1	-12	-3	64*	-3	31
COc1ccc(C(=O)Nc2nnc(S(=O)(=O)N(C)Cc3ccccc3)s2)cc1	3	-1	71*	0	33
C#CCOCCOCCOCCNc1nc(N2CCN(C(=O)CCCCCCCCCCNC(=O)[C@@H](CCC(=O)O)n3cc(CCCCCN)nn3)CC2)nc(N2CCN(C(=O)CCCCCCCCCCNC(=O)[C@@H](CCC(=O)O)n3cc(CCCCCN)nn3)CC2)n1	5	14	-18	-1	.
CN(C)CCN(Cc1cccs1)c1ccccn1	-6	-4	-8	-1	.
CC(=O)c1sc(NS(=O)(=O)c2ccc(C)cc2)nc1-c1ccccc1	-1	-5	-25	-23	.
C[C@]12CC[C@@H]3c4ccc(O)cc4CC[C@H]3[C@@H]1CC[C@@H]2O	-5	6	-2	-6	.
CCOc1ccc(-c2csc(N)c2C(=O)OC)cc1	-10	-12	66*	-2	10
CCS(=O)(=O)N1CCN(c2ccc([N+](=O)[O-])c(NC(C)c3ccccc3)c2)CC1 (stereo not given)	9	-2	78*	6	54*	Diaph ctr 10uM=34;Diaphorase 30uM=24
CC1CCC2(CC1)NC(=O)N(CC(=O)N1CCOCC1)C2=O (stereo not given)	-5	7	-4	1	.
CCOC(=O)c1ccc(/[N+]([O-])=C/c2ccccc2)cc1	-1	-11	90*	2	97*	Diaph ctr 10uM=49;Diaphorase 30uM=8
CC(=O)N1CCN(C(=O)c2ccc(Cl)c(S(=O)(=O)N3CCCCCC3)c2)CC1	-2	-1	5	0	.
CC(=O)c1ccc(NC(=S)Nc2cccc3cnccc23)cc1	8	-39	64*	2	-6
Cc1c(Cc2ccc3c(c2)OCO3)sc(NC(=O)c2cccc3ccccc23)c1C(N)=O	-9	-6	87*	2	30
O=C1C2C(C(=O)N1/N=C/c1ccc([N+](=O)[O-])o1)C1C=CC2C12CC2 (stereo not given)	8	0	24	3	.
